Source: PubChem BioAssay (several laboratories)
Shown are actives, neighbours in structure and some others; about 1.7% of the full set was active somewhere.
Keap1 Nrf2 FP: inhibitors of human Keap1-Nrf2 protein-protein interaction. Keap1 Kelch-Nrf2 peptide fluorescence polarization, 1536-well. inhibition, % at 9.4 µM. AID 504523. 340,000 compounds, 0.15% hits; in the data active = inhibition above about 12%;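 note: human Keap1 Kelch domain with fluorescein labeled Nrf2 9mer peptide probe; higher means more block of Keap1 binding to Nrf2 peptide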
CAL PDZ FP-1: inhibitors of human CAL PDZ peptide binding; Q9HD26; purified CAL PDZ, TMR-peptide fluorescence polarization, 1 h; inhibition, % at 20 µM; 330,000 compounds, 0.02% hits;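 active = highest replicate inhibition of at least 40%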
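Test system: tagged CAL PDZ domain / Buffer or medium: sodium phosphate/NaCl buffer pH 7.4 with TCEP, IgG, Thesit / Reagent: TMR-labelled reporter peptide T*-PRC34 bound in PDZ groove / Compound dosing: single point, 20 µM / Schedule: 1 h incubation at room temperature before polarization reading / Technique: fluorescence polarization (mP) / Benchmarks: unlabelled peptide, DMSO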
APOBEC3G inh: APOBEC3G (human) deaminase inhibition. AID 493012. 330,000 compounds, 0.28% hits. recombinant A3G, ssDNA deamination FAM/TAMRA fluorescence. Q9HC16. inhibition, % at 20 µM;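 active = inhibition of at least 40% at 20 µM, with no more than 30% in the related APOBEC3A deaminase screen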
Target sequence (Q9HC16 whole entry, looked up): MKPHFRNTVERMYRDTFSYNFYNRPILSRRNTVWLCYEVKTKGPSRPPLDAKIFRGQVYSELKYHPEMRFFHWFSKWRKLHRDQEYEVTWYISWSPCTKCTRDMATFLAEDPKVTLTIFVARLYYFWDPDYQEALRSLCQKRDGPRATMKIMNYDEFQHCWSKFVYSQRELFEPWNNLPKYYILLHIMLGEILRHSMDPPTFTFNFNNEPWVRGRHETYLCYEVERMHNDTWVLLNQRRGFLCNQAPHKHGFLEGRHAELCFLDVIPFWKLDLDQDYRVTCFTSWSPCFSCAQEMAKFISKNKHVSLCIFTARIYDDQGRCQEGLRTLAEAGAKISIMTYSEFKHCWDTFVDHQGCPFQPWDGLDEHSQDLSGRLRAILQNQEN
C-LANA FP: blocks KSHV LANA C-terminal domain binding to DNA; 340,000 compounds, 0.078% hits; inhibition, % at 9 µM; AID 504423; MBP-C-LANA/FAM-LBS DNA binding, fluorescence polarization;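 active = highest replicate inhibition at or above 60% at 9 µM, even if other replicates fall short; inactive = all replicates below 60% inhibition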
APOBEC3A inh: blocks human APOBEC3A ssDNA deamination. P31941. recombinant A3A, FAM/TAMRA ssDNA deamination fluorescence. inhibition, % at 20 µM. 330,000 compounds, 0.41% hits. AID 493011;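 active = at least 40% inhibition at 20 µM here, with at most 30% in a related deaminase screen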
Target sequence (P31941 whole entry, looked up): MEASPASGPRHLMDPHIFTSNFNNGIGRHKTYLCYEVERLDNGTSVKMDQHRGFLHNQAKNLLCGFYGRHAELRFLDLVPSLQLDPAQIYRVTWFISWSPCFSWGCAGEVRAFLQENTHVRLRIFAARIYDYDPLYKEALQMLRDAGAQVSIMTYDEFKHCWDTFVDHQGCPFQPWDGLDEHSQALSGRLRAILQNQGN
CAL PDZ FP-2: inhibitors of human CAL PDZ peptide binding. Q9HD26. purified CAL PDZ, TMR-peptide fluorescence polarization, 1 h. inhibition, % at 24.9 µM. 300,000 compounds, 0.92% hits;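 active = mean inhibition of at least 30% with at least half of replicates also reaching 30%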
A3G conf: confirmation of human APOBEC3G DNA deaminase inhibitors | shares compounds with APOBEC3G inh | recombinant A3G ssDNA deaminase, UDG/FAM-TAMRA fluorescence | inhibition, % at 20 µM | 890 compounds, 72% hits;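 active = inhibition reaching a set limit in any replicate at 20 µM, the limit being 80% of the first screen's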
UDG A3G counter: E. coli UDG inhibition in APOBEC3G counter-screen. shares compounds with APOBEC3G inh. UDG counterscreen, FAM/TAMRA oligo fluorescence. inhibition, % at 20 µM. 710 tested, under 10 active. AID 504715;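 active = compounds giving 40% or more inhibition at 20 µM in any one of the three replicates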;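 note: inhibitors lower the FAM signal released by uracil excision and alkaline cleavage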
A number is an active result; n = inactive; x = not tested or not shown; + = active, no number.

SMILES	Keap1 Nrf2 FP	CAL PDZ FP-1	APOBEC3G inh	C-LANA FP	APOBEC3A inh	CAL PDZ FP-2	A3G conf	UDG A3G counter
CCn1c(N)c(C(=O)NC)sc1=S	n	n	59	n	n	n	n	x
COCC(=O)Oc1c(S(=O)(=O)c2ccccc2)c(C)nn1C(C)(C)C	n	n	93	n	n	n	n	x
O=C(Oc1cccc(NC2=NS(=O)(=O)c3ccccc32)c1)c1cccnc1	n	n	n	n	n	n	x	x
CCOC(=O)c1c(O)cc(C)[nH]c1=O	n	n	n	n	n	n	x	x
COC(=O)[C@]1(C)N[C@H](CN(C)C(=O)COc2ccccc2)[C@@H]2C(=O)N(C)C(=O)[C@@H]21	n	n	74	n	n	n	n	x
Cc1ccccc1/C=N/n1c(-c2ccccn2)n[nH]c1=S	n	n	72	n	n	n	98	n
CCN1C(=NCc2cc(OC)c(OC)c(OC)c2)N[C@@H](c2cccc(C(F)(F)F)c2)C(C(=O)OC)=C1C	n	n	n	n	n	n	x	x
CC(=O)Nc1ccc(NC(=O)CSc2nc(=O)n(Cc3cccnc3)c3c2CCC3)cc1	n	n	x	n	x	n	x	x
Cc1c(N=NC2=C(O)CCCC2=O)c(=O)n(-c2ccccc2)n1C	n	n	n	n	n	n	x	x
CSCC[C@H](NC(=O)C(C)Oc1ccc(Cl)cc1)c1nc2ccccc2[nH]1 (some centres undefined)	n	n	n	n	n	n	x	x
COC(=O)C(C)Oc1ccc(Cl)c(CN2OCC(C)(C)C2=O)c1 (centres undefined)	n	n	n	n	n	n	x	x
O=C(CC1C(=O)NCCN1Cc1cccc(F)c1)NC1CCCCC1 (centres undefined)	n	n	n	n	n	n	x	x
Cc1ccc(C)n1-c1nc(=S)[nH][nH]1	n	n	58.6	n	n	x	73.7	n
Nc1ccc2nc(-c3cccc(-c4nc5ccc(N)cc5[nH]4)n3)[nH]c2c1	n	n	43.5	n	n	n	29.2	n
O=S(=O)(Nc1ccc(Br)cc1)c1cccc(NC(=S)NCCN2CCOCC2)c1	n	n	n	n	n	n	x	x
S=c1[nH]nc(-c2ccccn2)n1/N=C/c1cccc2ccccc12	n	n	66	n	n	n	70	n
CC(C(Sc1ccccc1N)c1ccccc1)[N+](=O)[O-] (centres undefined)	n	n	65	n	n	n	26	n
Cc1n[nH]c(=S)n1/N=C/c1c(O)ccc2ccccc12	n	n	46	n	n	n	85	n
C=C(C)C(=O)Nc1cccc(C2=NOC3(C2)C[C@@H](C(N)=O)N(C(=O)/C=C/C=C/C)C3)c1 (some centres undefined)	n	n	89	68	n	n	93	n
Cn1c(SCC(=O)NCc2ccco2)nnc1-c1ccccc1	n	n	n	n	n	n	x	x
COc1cc(N=c2ssnc2Cl)cc(OC)c1	n	n	65	n	n	n	65	x
COC1c2ccccc2C(=O)N1CCc1ccc(Cl)cc1 (centres undefined)	n	n	n	n	n	x	x	x
CN1C[C@@H]2[C@@H]3C(=O)N(C)C(=O)[C@@H]3[C@](C)(C1=O)N2C(=O)c1ccc(C(C)(C)C)cc1	n	n	x	n	x	n	x	x
COc1ccc2c(ccc[n+]2[O-])c1	n	n	x	n	x	n	x	x
COc1ccc2cc(C(=O)N3CCN(c4ccc(F)cc4)CC3)[nH]c2c1	n	n	n	n	n	n	x	x
SMILES	Keap1 Nrf2 FP	CAL PDZ FP-1	APOBEC3G inh	C-LANA FP	APOBEC3A inh	CAL PDZ FP-2	A3G conf	UDG A3G counter
CCCCOCCCNC(=O)CCCOc1ccccc1	n	n	n	n	n	n	x	x
COc1cccc(N2CCN(C(=O)c3oc4ccccc4c3NC(=O)Cc3ccc(OC)c(OC)c3)CC2)c1	n	n	n	n	n	n	x	x
Cc1cc(C)nc(SSc2nc(C)cc(C)n2)n1	n	n	57.3	n	n	n	83.0	n
CCN1CCN(S(=O)(=O)c2ccc(Cl)c(C(=O)Nc3ccc(OC(F)F)cc3)c2)CC1	n	n	n	n	n	n	x	x
Cc1[nH]n(-c2ccccc2)c(=S)c1C=NCCCN=Cc1c(C)[nH]n(-c2ccccc2)c1=S	n	n	62	n	n	n	54	n
Cc1ccc(S(=O)(=O)Nc2c3ccccc3nc(=O)n2-c2ccccc2)cc1	n	n	n	n	n	n	x	x
Cc1cc(-c2n[nH]c(=S)n2/N=C/c2ccc(C)s2)n[nH]1	n	n	54.9	n	n	n	72.2	n
CCN(CC)CCCN1C=C2C(=O)C(C)(OC(=O)C3CCCC3)C(=O)C=C2C=C1c1ccsc1 (centres undefined)	n	n	n	n	n	n	x	x
COc1ccc(C2CC(=O)N3CN(c4ccc(C)c(Cl)c4)CSC3=C2C#N)cc1OC (centres undefined)	n	n	45.1	n	n	n	n	n
C=C(C)C(=O)Nc1cccc(C2=NOC3(C2)C[C@@H](C(N)=O)N(C(=O)/C(C)=C/C)C3)c1 (some centres undefined)	n	n	86	85	n	n	95	x
CCCOc1ccc(C(=O)NNC(=S)NC(=O)CC)cc1	n	n	47.8	n	n	n	n	n
CCn1c(CSc2nc3ccccc3[nH]2)n[nH]c1=S	n	n	46	n	n	n	55	n
c1ccc(OCc2nnc3sc(-c4cccs4)nn23)cc1	n	n	67.3	n	n	n	34.2	n
Nc1scc2c(C(=O)N/N=C/c3ccc(Cl)cc3)nn(-c3ccccc3)c(=O)c12	n	n	50.9	n	n	n	+	n
CC(=O)N(C1=C(Cl)C(=O)c2ccccc2C1=O)C1CCCCC1	n	n	83	n	n	x	92	n
NC(=O)NC(=O)COC(=O)c1sc2ccccc2c1Cl	n	n	n	n	n	n	x	x
COc1ccc(CCC(=O)Nc2cc(Cl)ccc2N2CCN(C)CC2)cc1	x	x	n	x	n	x	x	x
O=C(NCc1ccccn1)c1ccco1	n	n	n	n	n	n	x	x
CC(=O)Nc1cccc(NC(=O)Cc2cccs2)c1	n	n	n	n	n	n	x	x
Cc1n[nH]c(=S)n1/N=C/c1ccc(-c2ccccc2[N+](=O)[O-])o1	n	n	45.3	n	n	x	67.9	n
CCC(Sc1nc(N)cc(N)n1)C(=O)O (centres undefined)	n	n	44	n	n	n	n	x
COc1ccc(NC(=O)COC(=O)CCSc2ccccc2)cc1	n	n	n	n	n	n	x	x
S=c1[nH]nc(-c2ccccn2)n1/N=C/c1cccs1	n	n	n	n	n	x	x	x
COC(=O)[C@H](CCSC)NC(=O)c1cc2c(cn1)[nH]c1ccccc12	n	n	57.0	n	n	n	56.0	n
O=C(Cc1ccc(Cl)cc1Cl)Nc1cccc(S(=O)(=O)Nc2ccccc2F)c1	n	n	55.9	n	n	n	73.9	n
S=c1[nH]nc(C2CCCCC2)n1/N=C/c1ccccn1	n	n	51	n	n	n	79	n
